# bovine MsrA act – activators of bovine methionine sulfoxide reductase A; purified bovine MsrA, absorbance read-out; actives 0.3% (n = 360,000); AID 602163; activation, % at 10.6 µM; in the data active = activation above about 7.5%;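 note: 0% = vehicle and 100% = reference activator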
# proCasp7 act – activates human procaspase-7, counter-screen for procaspase-3 activators | activation, % at 8.5 µM | actives 0.093% (n = 330,000) | recombinant procaspase-7, Ac-DEVD-pNA absorbance 405 nm; D23A/D198A/D206A triple mutant, cannot self-cleave; scale: DMSO 0, 5 µM enzyme 100 | P55210;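 active = percent activation above the screen-wide mean plus 3 SD, cut at about 25% in these data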
# Target sequence (P55210 whole entry D23A/D198A/D206A): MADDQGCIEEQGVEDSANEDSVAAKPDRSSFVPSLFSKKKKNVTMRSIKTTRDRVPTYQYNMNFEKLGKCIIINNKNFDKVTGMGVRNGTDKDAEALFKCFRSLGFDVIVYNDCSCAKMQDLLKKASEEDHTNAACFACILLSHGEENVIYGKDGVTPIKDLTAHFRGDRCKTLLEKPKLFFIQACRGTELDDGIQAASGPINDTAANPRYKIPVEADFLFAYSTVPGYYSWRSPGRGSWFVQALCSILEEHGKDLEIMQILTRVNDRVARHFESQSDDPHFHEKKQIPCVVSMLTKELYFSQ
#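 Detection: p-Nitroaniline absorbance at 405 nm, read at 0 and 120 min; system: Uncleavable procaspase-7 mutant enzyme; evaluation: % activation from two-timepoint absorbance difference, scaled to controls; times: 1 h enzyme–compound preincubation and 2 h substrate reaction, both 25 °C; buffer or medium: Zinc-free HEPES pH 7.4 with 300 mM NaCl, 0.01% Triton X-100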
# proCasp3 act – activators of human procaspase-3; actives 0.11% (n = 330,000); recombinant procaspase-3 D3A, Ac-DEVD-pNA absorbance 405 nm; AID 463141; activation, % at 8.5 µM;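 active = activation above the mean of all tested compounds plus 3 SD, cut at about 21% in these data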;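 note: 0% = DMSO alone and 100% = DMSO wells spiked with extra 5 µM PC-3 D3A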
# Target sequence (P42574 whole entry D9A/D28A/D175A): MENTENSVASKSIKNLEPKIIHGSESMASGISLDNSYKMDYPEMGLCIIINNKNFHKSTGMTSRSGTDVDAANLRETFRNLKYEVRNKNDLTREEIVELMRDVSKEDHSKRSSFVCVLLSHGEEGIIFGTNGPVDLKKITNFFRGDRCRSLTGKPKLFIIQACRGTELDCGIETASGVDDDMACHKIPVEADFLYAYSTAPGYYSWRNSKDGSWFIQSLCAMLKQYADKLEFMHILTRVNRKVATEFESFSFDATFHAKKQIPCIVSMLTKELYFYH
#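 Technique: 405 nm absorbance of p-nitroaniline, reads at 0 and 120 min; Test system: Procaspase-3 D3A mutant; Incubation: 1 h enzyme-compound preincubation, then 2 h substrate reaction, 25 °C; Repeats: singlicate, each compound tested once; Benchmarks: low control DMSO wells, high control DMSO plus 5 µM PC-3 D3A.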
# MsrA inh – inhibitors of bovine MsrA; purified bovine MsrA, absorbance read-out; inhibition, % at 15.5 µM; actives 0.75% (n = 360,000); AID 651718;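 note: 0% = vehicle wells with enzyme and 100% = reference inhibitor wells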
# MsrA conf – confirmation of bovine MsrA inhibitors; shares compounds with MsrA inh; purified bovine MsrA, absorbance read-out; inhibition, % at 15.5 µM; actives 41% (n = 2,300);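 note: coupled to thioredoxin reductase with NADPH and selenocystamine and DMSO as substrate; 0% = vehicle only and 100% = full effect of reference inhibitor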
# The depositor's hits bear a star; . = not tested or not shown. Compounds with a hit are over-represented: about 1.2% of the library has one in this group of screens. Cut-off read from the data, not from the text of the source, unless noted: active = inhibition above about 4.5%; inactive = the rest.
SMILES,bovine MsrA act,proCasp7 act,proCasp3 act,MsrA inh,MsrA conf
COc1cc(/C=N/NC(=O)c2cccc(C(=O)N/N=C/c3ccc(O)c(OC)c3)n2)ccc1O,-3,.,.,6.6*,3
O=C(Cc1cn(Cc2ccccc2)c2ccccc12)Nc1ccc(Nc2cccnc2)c(Br)c1,.,.,.,2,.
O=C1CC2c3cc(Br)ccc3CCN2C(=O)CN1Cc1ccccc1 (stereo not given),.,.,.,2,.
O=C(N/N=C\c1cccs1)c1ccccc1-n1cccc1,-8,5,0,1,.
CC(C)NC(=O)N(C)C[C@H]1OCc2cn(nn2)CCCC(=O)N([C@H](C)CO)C[C@@H]1C,.,.,.,0,.
O=C1C[C@@H]2CCN3C(=O)CCC[C@@H]([C@H]23)[C@H]1Cc1ccccc1,-2,9,0,-1,.
CCc1ccc(Nc2nc(C)cc(C)n2)cc1,-2,-8,2,0,.
COC(=O)CC#C[C@H](C)[C@@H](NS(=O)(=O)c1ccc([N+](=O)[O-])cc1)C(C)(C)C,.,.,.,0,.
O=C(NC(=S)Nc1cccc([N+](=O)[O-])c1)c1ccco1,4,-2,-4,0,.
COc1ccc2cc(-c3[nH]ncc3CN3CCCC3c3nonc3C)ccc2c1 (stereo not given),-6,2,0,33*,26*
CCN(CC)c1ccc2c(O)cc(=O)oc2c1,-4,-6,-5,2,.
O=C(N/N=C/c1ccc(Br)s1)c1ccccn1,-2,0,-6,6.0*,7.0*
COC(=O)/C=C1\OC(C)c2ccccc21 (stereo not given),.,.,.,0,.
CC(=O)Nc1ccc(S(=O)(=O)NCC2CCN(C(=O)C(=O)c3cccs3)CC2)cc1,.,.,.,0,.
Oc1ccc(C=NNc2ccccn2)c(O)c1,-1,.,.,5.1*,3
CC(=O)N(C)C[C@@H]1OCc2ccccc2-c2c(n(C)c3ccccc23)C(=O)N([C@@H](C)CO)C[C@@H]1C,.,.,.,-1,.
Oc1ccc(/C=N/Nc2nccnc2Cl)c(O)c1,-8,-1,1,5.1*,4
O=C(N/N=C/c1sc(N2CCOCC2)nc1-c1ccccc1)c1cccc(S(=O)(=O)N2CCOCC2)c1,2,-9,2,3,.
CCN(CC)c1ccc(/C=N/NC(=O)CC(C)C)cc1,-3,-2,-6,5.6*,3
Cc1ccc(N=c2c([N+](=O)[O-])nn(-c3ccccc3)n2O)c(C)c1,-10,-7,0,12*,15*
CCOc1cc(/C=C2/NC(=O)N(CC(=O)OC)C2=O)ccc1O,-5,-4,11,7.4*,5.8*
COc1cc([N+](=O)[O-])cc(/C=N/NC(=O)c2ccc(C)nc2)c1O,-1,-16,-12,2,.
Nc1cc(F)ccc1N1CCCCCC1,-2,5,-7,0,.
Clc1ccc(-c2csc(NCC3CCCO3)n2)cc1 (stereo not given),.,.,.,-2,.
CCN(CC)CCn1c(-c2ccccc2)nc(=S)c2c1CC(C)(C)OC2,-6,-2,-10,6.3*,4
SMILES,bovine MsrA act,proCasp7 act,proCasp3 act,MsrA inh,MsrA conf
COC(=O)CSc1n[nH]c(=S)s1,6,-12,-6,-1,.
O=C(N/C(=C/c1ccc(Br)cc1)c1nc2ccccc2[nH]1)c1ccco1,-7,13,0,5.9*,4
O=C(NCc1cccnc1)c1cc(C2CCCN(C(=O)c3ccccn3)C2)on1 (stereo not given),-5,.,.,48*,0
O=C1C(=O)N(CCCN2CCOCC2)C(c2ccc([N+](=O)[O-])cc2)/C1=C(/O)c1ccc2c(c1)OCO2 (stereo not given),-4,-19,-12,5.7*,3
O=C(O)CCCCN1C(=O)C=CC1=O,.,.,.,0,.
O=[N+]([O-])c1ccc(O)c(/C=N/Nc2nc3ccccc3[nH]2)c1,0,-17,-2,3,.
COc1cc(/C=C/c2cc(C(F)(F)F)[nH]c(=O)n2)cc(OC)c1OC,-13,.,.,5.6*,3
O=C(NCc1ccco1)/C(=C/C=C\c1ccccc1)NC(=O)c1ccc(Br)o1,-6,-2,3,5.0*,4
C(=C\c1ccco1)/C=N/n1cnnc1,-15,-2,0,4.7*,5.7*
C/C(=N\O)C(C)/[N+]([O-])=C/c1nc(C)c(C)n1O (stereo not given),-11,5,3,5.2*,4
CC(=O)NN1C(=O)c2ccccc2NC1c1ccc(N(C)C)cc1 (stereo not given),-7,-6,3,6.3*,1
COc1ccc(OC)c(NC(=S)NCCN2CCOCC2)c1,-1,-7,8,0,.
CCOC(=O)/C(=C/C=C/c1ccccc1)NC(=O)c1ccccc1,-5,2,-2,5.6*,2
COc1ccc(/C([O-])=C(/C(=S)Nc2ccc(C)c(C)c2)n2c[n+](C)c3ccccc32)cc1OC,-6,-12,0,4.8*,2
O=C(N[C@H](C(=O)N1CCC[C@H]1C(=O)NCc1ccccc1)c1ccccc1)C1CCCC1,.,.,.,0,.
CNC(=O)C1CC(=O)N/C(=N/N=C(\C)c2cccs2)S1 (stereo not given),1,9,-1,6.1*,4.7*
CCc1cc(=O)oc2c(C)c(O)c(CN3CCCCC3)cc12,0,-6,1,5.4*,3
Cc1cccnc1N=O,.,.,.,0,.
NS(=O)(=O)c1ccc(NC(=O)/C=C/c2cccs2)cc1,-11,-8,3,8.2*,5.1*
COc1ccc(C(=O)N/N=C/c2cccnc2)cc1,-3,2,9,1,.
COc1ccc(C=NNC(=O)c2ccccc2NS(=O)(=O)c2cccs2)cc1O,-4,13,4,5.1*,3
CCCCOCC1CN(CCCC)S(=O)(=O)c2c(cccc2Sc2ccc(OC)c(OC)c2)O1 (stereo not given),.,.,.,1,.
Cc1cc(N2CCOCC2)ccc1/C=C1\NC(=O)N(CC(=O)Nc2ccc(F)cc2)C1=O,-3,-15,11,5.6*,1
COc1ccccc1CCn1cnc(-c2cccc(Br)c2)c1CC(C)C,.,.,.,2,.
COc1cccc(C2=CC(c3cccs3)n3nnnc3N2)c1 (stereo not given),-2,0,7,14*,-1
O=c1c2cc(Cl)ccc2oc2nc3n(c(=O)c12)CCCS3,-2,1,1,8.9*,5
COc1ccccc1C(=O)N/C(=C\c1cn(C)c2ccccc12)C(=O)NCCCN1CCOCC1,-6,-3,-1,5.3*,4
